Source: publication PMC3171567 (Steroids, 2011)
Residue numbers refer to the chain shown, from its start. Like-named read-outs stand apart in the source and are kept apart here.

Columns and labels:
[1] = system: AR protein in LAPC-4 tumors; assay: AR protein levels in excised LAPC-4 tumors, western blot; assay type: in vivo, male SCID mice
[2] = system: LAPC-4 xenografts; assay: LAPC-4 prostate cancer xenograft anti-tumor efficacy; assay type: in vivo, male SCID mice; conditions: for efficacy of oral dosing (in words): 0.15 mmol/kg o.d. p.o. up to day 24; for effect on LAPC-4 tumor growth (in words): third study, 0.15 mmol/kg s.c. once daily
[3] = system: prostate, seminal vesicles, and the testes; assay: Urogenital tissue weights in LAPC-4 xenograft mice; assay type: in vivo, male SCID mice; conditions: 31 days, 0.15 mmol/kg; 3 and 5 s.c. b.i.d., 4 and 5-acetate p.o.
How it was run: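 Male SCID mice, 4–6 weeks old, housed pathogen-free with food and water ad libitum. LAPC-4 cells were scraped into DPBS, pelleted and resuspended in Matrigel (10 mg/ml) at 2.0 × 10^7 cells/mL before inoculation. Vehicle was 0.3% HPC; test compounds were given at 0.15 mmol/kg. After 31 days of treatment, prostate, seminal vesicles and testes were excised and weighed and compared with vehicle controls.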

[4] = molecular target: T1, human CYP17 (Homo sapiens, UniProt P05093); conditions: read-out: CYP17 IC50; value for 5; cited from earlier work
T1 sequence (P05093 whole entry): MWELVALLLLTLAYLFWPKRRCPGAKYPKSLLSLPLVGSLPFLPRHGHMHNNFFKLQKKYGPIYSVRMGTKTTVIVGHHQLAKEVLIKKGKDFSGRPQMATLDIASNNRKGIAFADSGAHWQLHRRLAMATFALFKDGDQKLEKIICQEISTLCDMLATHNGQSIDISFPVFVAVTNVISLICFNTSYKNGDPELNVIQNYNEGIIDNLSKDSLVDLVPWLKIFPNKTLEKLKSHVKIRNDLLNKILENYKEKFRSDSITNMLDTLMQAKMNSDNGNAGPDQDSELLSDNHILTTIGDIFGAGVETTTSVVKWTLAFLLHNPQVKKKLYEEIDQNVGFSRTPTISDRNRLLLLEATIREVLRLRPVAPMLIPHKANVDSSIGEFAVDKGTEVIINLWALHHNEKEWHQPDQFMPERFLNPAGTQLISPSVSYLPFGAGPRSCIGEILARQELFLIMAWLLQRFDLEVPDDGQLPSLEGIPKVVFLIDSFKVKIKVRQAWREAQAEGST

[5] = system: LAPC-4 cells; assay: Cell proliferation / viability XTT assay, LAPC-4; assay type: cell-based; conditions: Homo sapiens; for GI50: LAPC4, read-out: Cell growth inhibition GI50 LAPC-4; for IC50: LAPC4, read-out: IC50 in DHT stimulated LAPC4 proliferation
How it was run: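 Cells moved to steroid-free medium (phenol red-free RPMI, 5% dextran-coated charcoal-treated serum, 1% penicillin/streptomycin) 3 days before plating at 1.5 × 10^4 cells/well. After 24 h attachment, they were given steroid-free medium with ethanol vehicle, androgens and/or test compound, changed every three days. Viability was read by XTT absorbance on day 7. Each result is the average of at least three wells.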

[6] = system: LNCaP cells; assay: Cell proliferation / viability XTT assay, LNCaP; assay type: cell-based; conditions: Homo sapiens; for GI50: read-out: Cell growth inhibition GI50 LNCaP; for IC50: read-out: IC50 in DHT stimulated LNCaP cells; for inhibition at 10 µM: read-out: inhibition of LNCaP proliferation
[7] = molecular target: T2, mutant T877A AR (in LNCaP cells) (Homo sapiens, UniProt P10275, T878A); assay type: binding
T2 sequence (P10275 1-920 T878A): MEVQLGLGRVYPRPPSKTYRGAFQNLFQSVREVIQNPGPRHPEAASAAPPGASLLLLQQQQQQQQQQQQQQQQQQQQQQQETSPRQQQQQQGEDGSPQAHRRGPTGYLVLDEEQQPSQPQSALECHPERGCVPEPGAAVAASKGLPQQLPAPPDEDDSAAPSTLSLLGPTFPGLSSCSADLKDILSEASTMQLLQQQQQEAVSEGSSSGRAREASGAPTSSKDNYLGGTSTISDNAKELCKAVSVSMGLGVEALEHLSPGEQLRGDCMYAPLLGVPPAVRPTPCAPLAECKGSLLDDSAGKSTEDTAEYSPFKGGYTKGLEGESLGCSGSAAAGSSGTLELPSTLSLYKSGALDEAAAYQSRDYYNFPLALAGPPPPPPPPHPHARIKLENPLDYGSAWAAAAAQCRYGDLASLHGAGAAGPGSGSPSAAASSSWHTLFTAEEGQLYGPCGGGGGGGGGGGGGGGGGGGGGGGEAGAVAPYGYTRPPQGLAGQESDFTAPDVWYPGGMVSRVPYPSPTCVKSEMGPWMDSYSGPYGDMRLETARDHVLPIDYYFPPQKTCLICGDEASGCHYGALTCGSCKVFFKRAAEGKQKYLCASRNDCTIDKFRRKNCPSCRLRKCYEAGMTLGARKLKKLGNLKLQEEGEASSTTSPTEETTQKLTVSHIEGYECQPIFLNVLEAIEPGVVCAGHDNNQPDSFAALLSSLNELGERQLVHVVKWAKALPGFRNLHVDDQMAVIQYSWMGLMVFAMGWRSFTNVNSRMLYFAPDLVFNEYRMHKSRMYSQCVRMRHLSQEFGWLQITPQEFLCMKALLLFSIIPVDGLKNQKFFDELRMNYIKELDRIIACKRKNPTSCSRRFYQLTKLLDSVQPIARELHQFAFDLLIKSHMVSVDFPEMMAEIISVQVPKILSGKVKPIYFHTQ

[8] = Toxicity monitoring in LAPC-4 xenograft mice; assay type: in vivo, male SCID mice; conditions: third study; for deaths of mice: 10 mice per group
[9] = system: androgen receptor expression in LNCaP cells; assay: AR down-regulation in LNCaP cells, western blot densitometry; assay type: cell-based, human; conditions: for AR down-regulation (in words): highest concentration (15 μM) tested
[10] = molecular target: T3, wild-type AR (in LAPC-4 cells) (Homo sapiens, UniProt P10275); assay type: binding
T3 sequence (P10275 1-920): T2 sequence (P10275 1-920 T878A) with A878T

[11] = molecular target: T1, human CYP17; assay: Acetic acid releasing assay for CYP17 activity in 293T-CYP17 cells; assay type: cell-based; conditions: read-out: CYP17 IC50, each in duplicate
[12] = system: androgen-induced AR transcription; assay: Transcriptional activation luciferase assay; assay type: cell-based, human; conditions: LNCaP, ARR-2 reporter, with or without DHT
How it was run: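 LNCaP cells were kept steroid-free for 3 days, plated at 1 × 10^5 cells/well, then co-transfected with ARR2-Luc and Renilla pRL-null using Lipofectamine 2000. After 24 h at 37 °C, cells in serum-free phenol red-free RPMI were treated in triplicate with DHT, ethanol vehicle and/or test compound for 18 h. A dual luciferase read-out gave fold induction over control, normalized to Renilla.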

[13] = first study, 0.15 mmol/kg s.c. b.i.d.

C[C@]12CC[C@H](O)CC1=CC[C@@H]1[C@@H]2CC[C@]2(C)C(c3cccnc3)=CC[C@@H]12 [Compound 3, 3β-Hydroxy-17-(3-pyridyl)androsta-5,16-dien]
effect on AR levels in tumors (in words) [1, 13]: no significant effect on AR levels
efficacy of oral dosing (in words) ([2]; first study): neither compound demonstrated any significant efficacy
prostate size/weight (in words) [3]: failed to significantly reduce the size of any of the organs
seminal vesicles size/weight (in words) [3]: failed to significantly reduce the size of any of the organs
testes size/weight (in words) [3]: failed to significantly reduce the size of any of the organs

CC(=O)O[C@H]1CC[C@@]2(C)C(=CC[C@@H]3[C@@H]2CC[C@]2(C)C(c4cccnc4)=CC[C@@H]32)C1 [Compound 4, 3β-Acetoxy-17-(3-pyridyl)androsta-5,16-dien, reference compound]
efficacy of oral dosing (in words) ([2]; first study): neither compound demonstrated any significant efficacy
seminal vesicles size/weight (in words) [3]: significantly reduced the size of the seminal vesicles

C[C@]12CC[C@H](O)CC1=CC[C@@H]1[C@@H]2CC[C@]2(C)C(n3cnc4ccccc43)=CC[C@@H]12 [Compound 5, 3β-Hydroxy-17-(1H-benzimidazol-1-yl)androsta-5,16-dien]
IC50 [4]: 0.047 µM
GI50 [5]: 3.2 µM
inhibition of growth of LAPC-4 tumors (in words) [2, 13]: most effective therapy in inhibiting the growth of LAPC-4 tumors
average tumor volume on day 31 (in words) ([2]; first study, 0.15 mmol/kg s.c. b.i.d., vs control p = 0.0001, 4 p = 0.005, 3 p = 0.053, 5-acetate p = 0.006): smaller average tumor volume on day 31
final tumor weights (in words) ([2]; first study, 31 days of treatment, vs control, 3, and castration, p < 0.05): significantly reduced
oral activity (in words) ([2]; preclinical studies): not orally active
effect on LAPC-4 tumor growth (in words) [2]: did not have a significant effect on tumor growth
GI50 [6]: 6 µM
prostate size/weight (in words) [3]: reduced the size of the prostate, although the reduction was not quite significant
seminal vesicles size/weight (in words) [3]: significantly reduced the size of the seminal vesicles and testes
testes size/weight (in words) [3]: significantly reduced the size of the seminal vesicles and testes

C[C@]12CCC(F)CC1=CC[C@@H]1[C@@H]2CC[C@]2(C)C(n3cnc4ccccc43)=CC[C@@H]12 (some centres unmarked) [Compound 6, 3ξ-Fluoro-17-(1H-benzimidazol-1-yl)androsta-5,16-dien]
EC50 [7]: 1.6 µM
binding to the mutant AR compared to 5 (in words) [7]: not significantly different from binding of 5
changes in mouse weights (in words) [8]: no changes in mouse weights were observed
deaths of mice ([8]; 0.15 mmol/kg s.c. once daily): five mice
deaths of mice ([8]; 0.15 mmol/kg s.c. twice daily): two mice
signs of toxicity at internal examination (in words) ([8]; necropsy): no overt signs toxicity were seen
effect on AR protein levels in tumors (in words) ([1]; third study, 0.15 mmol/kg s.c., twice daily administration): only a minor and statistically insignificant effect on AR protein levels
AR down-regulation ([9]; 15 μM, 24 hours): 50%
GI50 [5]: 16 µM
IC50 [5]: 7 µM
EC50 [10]: 0.934 µM
reduction of wild-type AR binding compared to 5 ([10]; ratio of EC50 to that of 5): 2.3 fold
IC50 [11]: 0.15 µM
AR agonist/antagonist character in transcriptional activation studies [12]: pure AR antagonists
efficacy versus LAPC-4 xenografts relative to 5 ([2]; on equimolar basis): ~ 2 fold
effect on LAPC-4 tumor growth (in words) [2]: as effective in inhibiting LAPC-4 tumor growth as twice daily administration of 5
GI50 [6]: 8 µM
IC50 [6]: 8 µM
inhibition at 10 µM [6]: 85%

C[C@]12CC[C@@H](N=[N+]=[N-])CC1=CC[C@@H]1[C@@H]2CC[C@]2(C)C(n3cnc4ccccc43)=CC[C@@H]12 [Compound 8, 3α-Azido-17-(1H-benzimidazol-1-yl)androsta-5,16-dien]
EC50 [7]: 4.34 µM
binding to the mutant AR compared to 5 (in words) [7]: greatly reduced
AR down-regulation (in words) [9]: did not cause down-regulation of AR expression
GI50 [5]: 19 µM
IC50 [5]: 19 µM
EC50 [10]: 2.46 µM
binding affinity to the wild-type AR compared to 5 (in words) [10]: greatly reduced
IC50 [11]: 0.12 µM
AR agonist/antagonist character in transcriptional activation studies [12]: pure AR antagonists
GI50 [6]: 7 µM
IC50 [6]: 16 µM
inhibition at 10 µM [6]: 60%

C[C@]12CC[C@H](OS(N)(=O)=O)CC1=CC[C@@H]1[C@@H]2CC[C@]2(C)C(n3cnc4ccccc43)=CC[C@@H]12 [Compound 9, 3β-O-Sulfamoyl-17-(1H-benzimidazol-1-yl)androsta-5,16-dien]
effect on LAPC-4 tumor growth, oral (in words) ([2]; administered orally as described for 5): did not show any significant effect on LAPC-4 tumor growth

C[C@]12CC[C@H](O)CC1=CC[C@@H]1[C@@H]2CC[C@]2(C)C(n3cnc4ccccc43)CC[C@@H]12 (stereo partly drawn) [Compound 10, 3β-Hydroxy-17-(1H-benzimidazol-1-yl)androsta-5-ene]
AR down-regulation (in words) [9]: did not cause down-regulation of AR expression

C[C@]12CC[C@H](O)C[C@@H]1CC[C@@H]1[C@@H]2CC[C@]2(C)C(n3cnc4ccccc43)=CC[C@@H]12 [Compound 15, 3β-Hydroxy-17-(1H-benzimidazol-1-yl)-5α-androsta-16-ene]
AR down-regulation (in words) [9]: did not cause down-regulation of AR expression
GI50 [6]: 17.6 µM
